Results as given in publication PMC5559291 (Journal of the American Chemical Society, 2015).
Like-named read-outs stand apart in the source and are kept apart here.

Experiments:
[1] = format: physicochemical; conditions: from sedimentation velocity on diluted samples
Outline: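 Diluted neutral-pH and protofibril Aβ40 samples were loaded into 12 mm path-length cells, equilibrated 2 h at 20.0° C, and spun at 20,000-50,000 rpm. Detection used absorbance at 280 nm and Rayleigh interference. Data were analysed as continuous c(s) distributions of Lamm equation solutions with maximum-entropy regularization, and sedimentation coefficients were corrected to 20° C water.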

[2] = ref 7c, 7d, cited from earlier work
[3] = format: physicochemical
[4] = typical values; cited from earlier work
[5] = Size exclusion chromatography; format: physicochemical; conditions: protofibril sample; SEC deemed unreliable by the authors
Outline: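 Superose 6 10/300 GL column (Vc = 24 ml); 50 μl Aβ40 sample injected and eluted at 0.5 ml/min. The column was equilibrated in either 10 mM sodium phosphate (pH 7.4) or 20 mM NaOH, with or without 150 mM NaCl. Apparent molecular weight was read from elution volume.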

Sedimentation velocity = format: physicochemical
[6] = Persistence of Aβ40 protofibrils in quiescent solution; format: physicochemical
[7] = 37° C; cited from earlier work
[8] = protofibril sample, 2.0 mM Aβ40

| Substance | quasi-equilibrium solubility of Aβ40 assemblies ([1]; neutral pH sample) | quasi-equilibrium solubility of Aβ40 assemblies ([1]; protofibril sample) | incubation time for evolution of spherical assemblies to mature fibrils ([2]; TEM, without sonication or agitation) | size of long-lived spherical assemblies ([2]; formed at 4° C, pH 7.4, 100 μM peptide) [kDa] | monomeric fraction ([3]; high pH samples) [%] | fraction of protofibrillar assemblies ([3]; protofibril samples) [%] | quasi-equilibrium solubility of mature fibrils [4] | apparent molecular weight of a large fraction of material [5] | apparent molar mass of slowly sedimenting species (Sedimentation velocity; neutral pH sample, 2.0 mM Aβ40) [kDa] | estimated molar masses of aggregates (Sedimentation velocity; neutral pH sample, 2.0 mM Aβ40) | sedimentation coefficients of aggregates (broadly distributed around) (Sedimentation velocity; neutral pH sample, 2.0 mM Aβ40) | aggregates as fraction of the loading signal (Sedimentation velocity; neutral pH sample, 2.0 mM Aβ40, pH 7.5) | sedimentation coefficient of slowly sedimenting species (Sedimentation velocity; neutral pH sample, 2.0 mM Aβ40, remaining material) [S] | apparent molar masses of rapidly sedimenting species (Sedimentation velocity; [8]) | fraction of material consisting of rapidly sedimenting species (Sedimentation velocity; [8]) | stability of protofibrils ([6]; quiescent solutions at pH 7.5, TEM) | persistence of protofibrils ([6]; room temperature, without sonication or agitation of the Aβ40 solution) | time for subsequent conversion to fibrils [7] [days] |
| --- | --- | --- | --- | --- | --- | --- | --- | --- | --- | --- | --- | --- | --- | --- | --- | --- | --- | --- |
| Aβ40: 40-residue amyloid-β peptide, made by FMOC solid-phase synthesis | greater than 10 μM | greater than 10 μM | more than 50 h | ~650 | > 90 | > 90 | less than 1 μM | greater than 1 MDa | 4.7 | around 0.4 MDa | around 11 S | approximately 75% | ~0.6 | roughly 10 MDa | approximately 95% | stable for at least several weeks | at least 20 days |  |
| Aβ42: 42-residue amyloid-β peptide; literature results only |  |  |  |  |  |  |  |  |  |  |  |  |  |  |  |  |  | ≤ 12 |
